“Also recorded” adds a separate entry of the source. Blank lines part the entries; values can stand above or below the compound they belong to.
Columns and labels:
P. aeruginosa PA14 = conditions: vs DMSO control; cited from earlier work
LecBPA14 [1] = target: T1, LecBPA14 (Pseudomonas aeruginosa, UniProt A0A0H2ZE85); conditions: read-out: LecBPA14 IC50; previously published; cited from earlier work
T1 sequence (A0A0H2ZE85 2-115): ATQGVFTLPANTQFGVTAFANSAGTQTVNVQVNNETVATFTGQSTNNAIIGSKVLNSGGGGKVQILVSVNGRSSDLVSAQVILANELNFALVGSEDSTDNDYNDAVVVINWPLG

[2] = mice; as reported; cited from earlier work
[3] = cited from earlier work
Plasma stability assay = type: in vitro ADME, mouse; conditions: 25 μM, 37 °C, period of 120 min
Outline: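 Test compound (DMSO stock) spiked into mouse plasma (pH 7.4) at final 25 μM and incubated at 37 °C. Samples taken at 0, 15, 30, 60, 90 and 120 min, extracted with methanol containing internal standard (5 min shaking), centrifuged, and supernatants analyzed by reversed-phase C18 HPLC (water/acetonitrile + 0.1% formic acid gradient). Controls were procaine, propoxycaine and procainamide at 250 μM.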

LecBPAO1 = LecBPAO1 (Pseudomonas aeruginosa, UniProt Q9HYN5); assay: Isothermal titration calorimetry; type: binding; conditions: ITC, 25 °C, mean
[4] = system: mCherry-expressing P. aeruginosa; assay: Bacterial growth by total fluorescence intensity; type: cell-based, Pseudomonas aeruginosa; conditions: 100 μM, 23 h, vs DMSO control
LecBPA14 [5] = target: T1, LecBPA14; conditions: ITC, 25 °C, mean
Plasma protein binding = type: in vitro ADME, mouse; conditions: murine plasma, 100 μM, 37 °C, 2 h
Hep G2 cells = assay: MTT assay; type: cell-based, human; conditions: up to 100 μM, 24 h
Outline: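 Hep G2 cells grown in DMEM + 10% heat-inactivated FCS (37 °C, 5% CO2) to 75% confluency, then exposed 24 h to compound (0.01–100 μM; DMSO stock diluted in PBS, final 0.1% DMSO). Controls: vehicle, medium, and cells lysed with 0.5% Triton X-100. After two washes, MTT (final 1 mg/mL) for 3 h, then 0.04 M HCl/2-propanol for 15 min at room temperature. A560 read against 670 nm reference; normalized as (A–B)/(C–B) to Triton and vehicle controls.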

LecBPAO1, sequence (Q9HYN5 2-115 limits assumed): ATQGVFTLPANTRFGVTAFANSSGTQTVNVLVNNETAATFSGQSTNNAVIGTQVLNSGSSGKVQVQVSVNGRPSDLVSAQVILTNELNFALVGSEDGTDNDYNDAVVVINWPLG

Structure (SMILES): CO[C@H]1O[C@H](CO)[C@@H](O)[C@H](O)[C@@H]1O [Compound 1, methyl α-D-mannoside]
- effect on biofilm formation (P. aeruginosa PA14): nonsignificant effect

Structure (SMILES): COc1ccc(/C=C/C(=O)NC[C@H]2O[C@@H](C)[C@@H](O)[C@@H](O)[C@@H]2O)cc1OC [Compound 5]
- IC50 (LecBPA14 [1]): 2800 nM

Structure (SMILES): Cc1cc(C)c(S(=O)(=O)NC[C@H]2O[C@@H](C)[C@@H](O)[C@@H](O)[C@@H]2O)c(C)c1 [Compound 6]
- toxicity in a murine pharmacokinetics model [2]: nontoxic
- metabolic stability against liver microsomes and murine plasma [3]: good metabolic stability

Structure (SMILES): C[C@@H]1O[C@H](CNS(=O)(=O)c2cccs2)[C@@H](O)[C@H](O)[C@@H]1O [Compound 7]
- toxicity in a murine pharmacokinetics model [2]: nontoxic
- metabolic stability against liver microsomes and murine plasma [3]: good metabolic stability

- stability in murine plasma (Plasma stability assay): fully stable
Structure (SMILES): Cc1oncc1S(=O)(=O)NC[C@H]1O[C@@H](C)[C@@H](O)[C@@H](O)[C@@H]1O [Compound 17, N-β-L-Fucopyranosylmethyl 5-Methyl-4-isoxazolesulfonamide]

- -TΔS LecBPAO1 (LecBPAO1): 13.5 kJ/mol
- ΔH LecBPAO1 (LecBPAO1): -47.3 kJ/mol
- stability in murine plasma (Plasma stability assay): fully stable
- -TΔS LecBPA14 (LecBPA14 [5]): 3.3 kJ/mol
- ΔH LecBPA14 (LecBPA14 [5]): -40.4 kJ/mol
Structure (SMILES): Cc1cc(S(=O)(=O)NC[C@H]2O[C@@H](C)[C@@H](O)[C@@H](O)[C@@H]2O)c(C)s1 [Compound 22, N-β-L-Fucopyranosylmethyl 2,5-Dimethyl-3-thiophenesulfonamide]
- bacterial growth (total fluorescence intensity) [4]: comparable densities

- stability in murine plasma (Plasma stability assay): fully stable
Structure (SMILES): Cc1ccc(S(=O)(=O)NC[C@H]2O[C@@H](C)[C@@H](O)[C@@H](O)[C@@H]2O)s1 [Compound 23, N-β-L-Fucopyranosylmethyl 5-Methyl-2-thiophenesulfonamide]

- stability in murine plasma (Plasma stability assay): fully stable
Structure (SMILES): C[C@@H]1O[C@H](CNS(=O)(=O)c2cc(Cl)c(Cl)s2)[C@@H](O)[C@H](O)[C@@H]1O [Compound 27, N-β-L-Fucopyranosylmethyl 4,5-Dichloro-2-thiophenesulfonamide]

- stability in murine plasma (Plasma stability assay): fully stable
Structure (SMILES): C[C@@H]1O[C@H](CNS(=O)(=O)c2ccc(C#Cc3ccccc3)s2)[C@@H](O)[C@H](O)[C@@H]1O [Compound 29, N-β-L-Fucopyranosylmethyl 5-Phenylethynyl-2-thiophenesulfonamide]
- bacterial growth (total fluorescence intensity) [4]: comparable densities
- plasma protein binding (in words) (Plasma protein binding): highly bound; also recorded: very high plasma protein binding
- toxicity to Hep G2 cells (in words) (Hep G2 cells): weak toxicity; also recorded: moderate mammalian cytotoxicity

Structure (SMILES): CO[C@@H]1O[C@@H](C)[C@@H](O)[C@@H](O)[C@@H]1O [Compound 42, methyl α-L-fucoside]
- effect on biofilm formation (P. aeruginosa PA14): nonsignificant effect

Source: PMC6873108 (Journal of Medicinal Chemistry, 2019)
